Data taken from ChEMBL document CHEMBL4190218, “Potent Inhibitor of Drug-Resistant HIV-1 Strains Identified from the Medicinal Plant Justicia gendarussa” (J Nat Prod, 2017).

Tests used:
[1] = test system: Human immunodeficiency virus 1; test: Antiviral activity against HIV1 virions derived from […] or HIV/HA virions infected 293T cells using human A549 cells as target cells assessed as inhibition of viral replication using compound pre-mixed virions followed by incubation with target cells for 24 hrs by luciferase reporter gene assay based defective HIV1 pseudoviral assay; type: functional, organism-based; conditions: Human immunodeficiency virus 1, 24 h
Procedure, shortened: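 Pseudovirions made by cotransfecting 293T cells with VSV-G, or HA plus NA, envelope plasmids and pNL4-3-Luc.R-.E- vector; supernatant collected at 48 h and filtered. A549 cells, 0.5 × 10^5/well in DMEM. Virus (~2 × 10^6 RLUs) premixed with sample, incubated with cells 24 h, then medium replaced. Luciferase read in lysates 48 h postinfection. Three experiments, each triplicate.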

[2] = test system: Human immunodeficiency virus 1; test: Antiviral activity against NNRTI-resistant HIV1 isolate N119 infected in PHA-stimulated human PBMC assessed as reduction in p24 level after 7 days by ELISA; type: functional, organism-based; conditions: Human immunodeficiency virus 1, isolate N119, PBMC, 168 h
Procedure, shortened: (§1)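 Donor PBMCs in R-3 medium (RPMI 1640, 15−20% FBS, 5% IL-2, penicillin/streptomycin, 2 mM L-glutamine), PHA-stimulated (2−3 μg/mL) 7 days; 1 × 10^5 cells/well with compound, challenged with 1000 TCID50 virus. p24 in supernatant by ELISA after 7 days. Seven concentrations (5, 1, 0.2, 0.04, 0.008, […], 0 μg/mL); IC50 versus no-drug wells; AZT positive control; three experiments, each triplicate.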

[3] = test system: Human immunodeficiency virus 1; test: Antiviral activity against HIV1 isolate LAV infected in PHA-stimulated human PBMC assessed as reduction in p24 level after 7 days by ELISA; type: functional, organism-based; conditions: Human immunodeficiency virus 1, isolate LAV, 168 h; procedure, shortened: as §1
[4] = test system: Human immunodeficiency virus 1; test: Antiviral activity against NRTI-resistant HIV1 isolate 1617-1 infected in PHA-stimulated human PBMC assessed as reduction in p24 level after 7 days by ELISA; type: functional, organism-based; conditions: Human immunodeficiency virus 1, isolate 1617-1, PBMC, 168 h; procedure, shortened: as §1
[5] = test system: Human immunodeficiency virus 1; test: Antiviral activity against HIV1/VSV-G pseudovirus infected in human A549 cells assessed as downregulation of R/U5 gene expression at 0.005 ug/ml after 48 hrs by Taqman-based real-time PCR analysis; type: functional; conditions: Human immunodeficiency virus 1, A549, 48 h
Procedure, shortened: (§2)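 A549 cells infected with VSV-G/HIV pseudovirus while treated with compound or AZT, 10-fold dilutions from 5 μg/mL, triplicate. After 48 h, cells processed for reverse transcription and TaqMan real-time PCR. R/U5 amplicon reads early transcripts, U5/gag reads late transcripts; GAPDH and 18S as internal controls.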

[6] = test system: Human immunodeficiency virus 1; test: Antiviral activity against HIV1 isolate 89.6 infected in PHA-stimulated human PBMC assessed as reduction in p24 level after 7 days by ELISA; type: functional, organism-based; procedure, shortened: as §1
[7] = Cytotoxicity against human PBMC after 48 hrs by CellTiter 96 AQueous one solution cell proliferation assay; type: cell-based
[8] = test system: Human immunodeficiency virus 1; test: Antiviral activity against HIV1 isolate BAL infected in PHA-stimulated human PBMC assessed as reduction in p24 level after 7 days by ELISA; type: functional, organism-based; procedure, shortened: as §1
HeLa = test: Cytotoxicity against human HeLa cells at 19 uM after 48 hrs by CellTiter 96 AQueous one solution cell proliferation assay; type: cell-based
Procedure, shortened: (§3)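 About 5000 cells/well in DMEM with FBS and penicillin/streptomycin; compound in DMSO added next day, 24 h at 37 °C, 5% CO2, then medium replaced. At 48 h after addition, CellTiter 96 Aqueous One added for 4 h, stopped with 10% SDS, absorbance read at 450 nm.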

A549 = test: Cytotoxicity against human A549 cells at 19 uM after 48 hrs by CellTiter 96 AQueous one solution cell proliferation assay; type: cell-based; conditions: a549, 48 h; procedure, shortened: as §3
[9] = test system: Human immunodeficiency virus 1; test: Antiviral activity against HIV1/VSV-G pseudovirus infected in human A549 cells assessed as downregulation of U5/gag gene expression at 0.005 ug/ml after 48 hrs by Taqman-based real-time PCR analysis; type: functional; conditions: Human immunodeficiency virus 1, A549, 48 h; procedure, shortened: as §2
[10] = test system: Human immunodeficiency virus 1; test: Antiviral activity against HIV1 isolate LAV0.04 infected in PHA-stimulated human PBMC assessed as reduction in p24 level after 7 days by ELISA; type: functional, organism-based; procedure, shortened: as §1
[11] = test system: Human immunodeficiency virus 1; test: Antiviral activity against HIV1 isolate SF162 infected in PHA-stimulated human PBMC assessed as reduction in p24 level after 7 days by ELISA; type: functional, organism-based; procedure, shortened: as §1
[12] = test system: Human immunodeficiency virus 1; test: Antiviral activity against HIV1/VSV-G pseudovirus infected in human A549 cells assessed as downregulation of R/U5 gene expression after 48 hrs by Taqman-based real-time PCR analysis; type: functional; procedure, shortened: as §2
[13] = test system: Human immunodeficiency virus 1; test: Antiviral activity against HIV1/VSV-G pseudovirus infected in human A549 cells assessed as downregulation of U5/gag gene expression after 48 hrs by Taqman-based real-time PCR analysis; type: functional; procedure, shortened: as §2
[14] = Human immunodeficiency virus 1, isolate 89.6, PBMC, 168 h
[15] = Human immunodeficiency virus 1, isolate BAL, PBMC, 168 h
[16] = Human immunodeficiency virus 1, isolate LAV0.04, PBMC, 168 h
[17] = Human immunodeficiency virus 1, isolate SF162, PBMC, 168 h

| Compound | IC50 [1] | IC50 [2] | IC50 [3] | IC50 [4] | Activity [6] | IC50 [6, 14] | Activity [8] | IC50 [8, 15] | Activity [10] | IC50 [10, 16] | Activity [11] | IC50 [11, 17] | also measured |
| --- | --- | --- | --- | --- | --- | --- | --- | --- | --- | --- | --- | --- | --- |
| COc1cc2c(O[C@@H]3OC[C@@H](O)[C@H](O)[C@H]3O)c3c(c(-c4ccc5c(c4)OCO5)c2cc1OC)C(=O)OC3 | 510 nM | – | – | – | – | – | – | – | – | – | – | – | – |
| COc1cc2c(O[C@@H]3O[C@H](CO)[C@@H](O)[C@H](O)[C@H]3O)c3c(c(-c4ccc5c(c4)OCO5)c2cc1OC)C(=O)OC3 | 770 nM | – | – | – | – | – | – | – | – | – | – | – | – |
| COc1cc2c(O)c3c(c(-c4ccc5c(c4)OCO5)c2cc1OC)C(=O)OC3 [DIPHYLLIN] | 1710 nM | – | – | – | – | – | – | – | – | – | – | – | – |
| Cc1ccnc2c1NC(=O)c1cccnc1N2C1CC1 [NEVIRAPINE] | – | > 100000 nM | 532 nM | 156 nM | – | – | – | – | – | – | – | – | – |
| COc1cc2c(O[C@@H]3O[C@H](C)[C@@H](O)[C@H](O)[C@H]3O)c3c(c(-c4ccc5c(c4)OCO5)c2cc1OC)C(=O)OC3 [PATENTIFLORIN A] | 26.9 to 27 nM | 47 nM | 108 nM | 61 nM | Dose-dependent effect | 32 nM | Dose-dependent effect | 30 nM | Dose-dependent effect | 24 nM | Dose-dependent effect | 37 nM | inhibition at 0.005 µg/mL [5]: 75%; IC50 ([6]; pbmc): 31 nM; CC50 at 48 h [7]: 75000 nM; IC50 ([8]; pbmc): 32 nM; Activity (HeLa): Non-Toxic; Activity (A549): Non-Toxic; inhibition at 0.005 µg/mL [9]: 75%; IC50 ([10]; pbmc): 32 nM; IC50 ([11]; pbmc): 30 nM |
| Cc1cn([C@H]2C[C@H](N=[N+]=[N-])[C@@H](CO)O2)c(=O)[nH]c1=O [ZIDOVUDINE] | – | 5.2 nM | 72 nM | 3510 nM | Dose-dependent effect | 95 nM | Dose-dependent effect | 77 nM | Dose-dependent effect | 79 nM | Dose-dependent effect | 85 nM | Activity [12]: Dose-dependent effect; inhibition (INH) [12]: 40%; Activity [13]: Dose-dependent effect; inhibition (INH) [13]: 40% |
